Calls of active or inactive are those of the source. No cut-off for these calls is given here.
Tests used:
[1] = tested on: HL-60; experiment: Effect on human HL60 cells assessed as fold change in IPO13 gene expression at 1.085 uM incubated for 6 hrs by microarray-based method; format: functional
Summary of the method: (§1)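 HL60 cells were treated in triplicate with 1.085 µM or vehicle for 6 h. Total RNA was extracted with on-column DNase treatment and profiled on expression arrays.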

[2] = tested on: HL-60; experiment: Effect on human HL60 cells assessed as fold change in C14orf180 gene expression at 1.085 uM incubated for 6 hrs by microarray-based method; format: functional; summary of the method: as §1
[3] = target: T1, Tubulin (Homo sapiens) (UniProt P68371+Q9H4B7+P0DPH7+P68366+Q13509+Q71U36+P04350+Q3ZCM7+P07437+P68363+Q9BQE3+Q6PEY2+Q13885+Q9BVA1+Q9BUF5); experiment: Inhibition of tubulin polymerization in human CEM cells at 300 nM by Western blot analysis; format: cell-based; conditions: TDE = time-dependent effect
Summary of the method: (§2)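 Leukemia cells (RS4;11, CEM, HL60) treated with 300 nM for 0, 15, 30, 60 and 360 min. Western blotting for β-tubulin and p53, with lamin B1 as loading control and chemiluminescent detection.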

[4] = tested on: HL-60; experiment: Effect on human HL60 cells assessed as fold change in CRADD gene expression at 1.085 uM incubated for 6 hrs by microarray-based method; format: functional; summary of the method: as §1
[5] = tested on: HeLa; experiment: Induction of cell cycle arrest in human HeLa cells assessed as formation of condensed chromosomes at 500 nM incubated for 18 hrs by DAPI staining based fluorescence microscopic method; format: functional
Summary of the method: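 HeLa cells (100,000/mL) cultured overnight on glass-bottom dishes, then exposed to 500 nM or 1 μM, or DMSO, for 18 h. Permeabilized (0.5% Triton X-100) and fixed (3.7% formaldehyde). Stained overnight at 4 °C with anti-β-tubulin, then Alexa Fluor 647 secondary for 1 h at room temperature, and DAPI 1 μg/mL for 10 min. Examined by fluorescence microscopy.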

[6] = tested on: RS4-11; experiment: Induction of apoptosis in human RS4:11 cells assessed as accumulation of cells at G2 phase at 300 nM incubated for 18 hrs in presence of PARP antibody by immunofluorescent staining based flow cytometric analysis relative to control; format: functional
Summary of the method: (§3)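 RS4;11 cells treated with 300 nM or DMSO vehicle for 18 h, then pulsed with 10 μM BrdU for 1 h. Harvested cells immunostained for BrdU/PI (cell cycle), γH2AX (DNA damage) and PARP (apoptosis). Multicolor flow cytometry gated G1, sub-G2-like, G2/M and sub-G0/G1 populations.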

[7] = tested on: HL-60; experiment: Effect on human HL60 cells assessed as fold change in INSIG1 gene expression at 1.085 uM incubated for 6 hrs by microarray-based method; format: functional; summary of the method: as §1
[8] = target: T1, Tubulin (Homo sapiens); experiment: Inhibition of tubulin polymerization in human HL60 cells at 300 nM by Western blot analysis; format: cell-based; conditions: TDE = time-dependent effect; summary of the method: as §2
[9] = tested on: HL-60; experiment: Effect on human HL60 cells assessed as fold change in TAS1R1 gene expression at 1.085 uM incubated for 6 hrs by microarray-based method; format: functional; summary of the method: as §1
[10] = tested on: RS4-11; experiment: Antitumor activity against human RS4:11 cells xenografted in NOD/SCID mouse assessed as increase in survival at 10 mg/kg, ip administrated 5 times per week; format: functional, organism-based
Summary of the method: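 Ten million RS4;11 cells were injected into the tail vein of unconditioned NOD/SCID mice. Engraftment was tracked by flow cytometry of human versus mouse CD45 in ficoll-isolated blood. When human CD45+ cells reached ≥1.5% in half of the mice, animals were randomized (n=5 per group) to vehicle (1% PVP, 4% DMSO, 95% PBS) or 10 mg/kg ip, 5x per week until death. Groups were compared by Kaplan-Meier curves and log-rank test.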

[11] = tested on: HL-60; experiment: Effect on human HL60 cells assessed as fold change in C7orf43 gene expression at 1.085 uM incubated for 6 hrs by microarray-based method; format: functional; summary of the method: as §1
[12] = tested on: RS4-11; experiment: Induction of cell cycle arrest in human RS4:11 cells assessed as decrease in accumulation at G1 phase at 300 nM incubated for 18 hrs by BrdU/propidium iodide staining based flow cytometric analysis; format: functional; summary of the method: as §3
[13] = tested on: RS4-11; experiment: Induction of apoptosis in human RS4:11 cells assessed as accumulation of cells at sub G2 phase at 300 nM incubated for 18 hrs in presence of PARP antibody by immunofluorescent staining based flow cytometric analysis relative to control; format: functional; summary of the method: as §3
[14] = tested on: HL-60; experiment: Effect on human HL60 cells assessed as fold change in MOB2 gene expression at 1.085 uM incubated for 6 hrs by microarray-based method; format: functional; summary of the method: as §1
[15] = tested on: HL-60; experiment: Induction of cell cycle arrest in human HL60 cells assessed as accumulation of cells at G2/M phase at EC50 incubated for 18 hrs by PI staining based flow cytometric analysis (reference value: 23.0%); format: functional
[16] = tested on: HL-60; experiment: Effect on human HL60 cells assessed as fold change in PNMT gene expression at 1.085 uM incubated for 6 hrs by microarray-based method; format: functional; summary of the method: as §1
[17] = tested on: HL-60; experiment: Induction of differentiation in human HL60 cells assessed as increase in CD14 positive cells incubated for 48 hrs by 7-AAD staining-based flow cytometric analysis; format: functional, cell-based
Summary of the method: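 Vitamin D3 at 100 nM and ATRA at 2 μM served as positive controls. Stained with APC anti-CD11b and PE anti-CD14 for 30 min at 4 °C, then 7-AAD.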

[18] = tested on: RS4-11; experiment: Induction of apoptosis in human RS4:11 cells at 300 nM incubated for 18 hrs by Annexin V-FITC/propidium iodide staining-based flow cytometric analysis; format: functional, cell-based
Summary of the method: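 CEM, HL60 or RS4;11 cells (5×10^5) treated with 300 nM or vehicle for 18 h. Stained with FITC-Annexin V in binding buffer for 15 min at 37 °C, then PI (5 μg/mL) for 3 min. Analyzed by flow cytometry.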

[19] = tested on: HL-60; experiment: Effect on human HL60 cells assessed as increase in p53 protein expression at 300 nM incubated for 15 to 360 mins by Western blot analysis; format: functional, cell-based; summary of the method: as §2
[20] = tested on: RS4-11; experiment: Induction of DNA damage in human RS4:11 cells assessed as accumulation of cells at G2 phase at 300 nM incubated for 18 hrs in presence of H2AX antibody by immunofluorescent staining based flow cytometric analysis relative to control; format: functional; summary of the method: as §3
[21] = tested on: HL-60; experiment: Effect on human HL60 cells assessed as fold change in SLC8A2 gene expression at 1.085 uM incubated for 6 hrs by microarray-based method; format: functional; summary of the method: as §1
[22] = tested on: HL-60; experiment: Effect on human HL60 cells assessed as fold change in TIAL1 gene expression at 1.085 uM incubated for 6 hrs by microarray-based method; format: functional; summary of the method: as §1
[23] = tested on: HL-60; experiment: Induction of cell cycle arrest in human HL60 cells assessed as accumulation of cells at G2/M phase at EC50 incubated for 12 hrs by PI staining based flow cytometric analysis (reference value: 23.0%); format: functional
[24] = tested on: RS4-11; experiment: Antiproliferative activity against human RS4:11 cells incubated for 48 hrs by MTT assay; format: functional, cell-based; conditions: RS4-11, 48 h
Summary of the method: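 Cells grown in RPMI-1640 with 10% FBS, penicillin/streptomycin, 37 °C, 5% CO2. After 48 h of exposure to a dilution series, MTT was added (0.5 mg/ml final) for 4 h. Formazan was dissolved overnight in acidic SDS (10% SDS, 0.01 mol/L HCl) and absorbance read at 570 and 620 nm. Survival was expressed relative to controls, and EC50 was fitted from dose-response curves.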

inhibition [3]: Tde
inhibition [8]: Tde
EC50 [24]: 0.3 µM
SMILES: COC(=O)c1[nH]c2cc(OC)ccc2c1-c1ccc(C(F)(F)F)cc1
fold change (FC) [1]: 1.8
fold change (FC) [2]: 1.56
fold change (FC) [4]: 1.61
Activity [5]: Active
Activity [6]: 1.5%
fold change (FC) [7]: -1.64
fold change (FC) [9]: -1.51
Activity [10]: Active
fold change (FC) [11]: -1.72
Activity [12]: Active
Activity [13]: 3.5%
fold change (FC) [14]: -1.79
Activity [15]: 56.3%
fold change (FC) [16]: -1.53
Activity [17]: Dose-dependent effect
Activity [18]: Active
Activity [19]: Active
Activity [20]: 6.9%
fold change (FC) [21]: -1.53
fold change (FC) [22]: 1.63
Activity [23]: 48%
